Results as given in ChEMBL document CHEMBL1145211, “Substituted 5,5'-diphenyl-2-thioxoimidazolidin-4-one as CB1 cannabinoid receptor ligands: synthesis and pharmacological evaluation” (J Med Chem, 2005).

What was measured:
[1] = target: Cannabinoid receptor 2 (Homo sapiens) (UniProt P34972); assay: Displacement of [3H]CP-55940 from human CB2 receptor expressed in CHO cells at 10 uM; type: cell-based
In short: (§1)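 Membranes (40 µg) from CHO cells stably expressing human CB1 or CB2, with 1 nM [3H]SR141716A (CB1) or 1 nM [3H]CP-55,940 (CB2), and compound at 10 µM. Incubated 1 h at 30 °C in Tris-HCl pH 7.4 with MgCl2, EDTA and 0.5% BSA. Nonspecific binding defined with 10 µM HU-210. Bound ligand recovered on PEI-treated GF/B filters for scintillation counting; reported as % radioligand displaced.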

Cannabinoid receptor 1 [2] = target: T1, Cannabinoid receptor 1 (Homo sapiens, UniProt P21554); assay: Displacement of [3H]SR-141,716A from human Cannabinoid receptor 1 (CB1 receptor) expressed in CHO cells at 10 uM; type: cell-based; in short: as §1
Cannabinoid receptor 1 [3] = target: T1, Cannabinoid receptor 1; assay: biochemical; type: cell-based, CHO
Cannabinoid receptor 1 [4] = target: T1, Cannabinoid receptor 1; details: CHO, at 10 µM
Cannabinoid receptor 1 [5] = target: T1, Cannabinoid receptor 1; details: CHO, 10 uM
Cannabinoid receptor 1 [6] = target: T1, Cannabinoid receptor 1; assay: Inhibition of [3H]SR-141,716A binding to human CB1 receptor expressed in CHO cells; type: cell-based
In short: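 Competition curves on hCB1-CHO membranes (40 µg) with 1 nM [3H]SR141716A and varying compound concentrations, up to 10^-5 M. Incubated 1 h at 30 °C, pH 7.4, 0.5% BSA; final DMSO below 0.1%. Nonspecific binding defined with 10 µM HU-210; filtration, then counting. Ki derived from IC50 by nonlinear fitting and Cheng-Prusoff (Kd 1.13 nM). Mean ± SEM of at least four experiments, each in duplicate.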

T1 sequence (P21554 whole entry): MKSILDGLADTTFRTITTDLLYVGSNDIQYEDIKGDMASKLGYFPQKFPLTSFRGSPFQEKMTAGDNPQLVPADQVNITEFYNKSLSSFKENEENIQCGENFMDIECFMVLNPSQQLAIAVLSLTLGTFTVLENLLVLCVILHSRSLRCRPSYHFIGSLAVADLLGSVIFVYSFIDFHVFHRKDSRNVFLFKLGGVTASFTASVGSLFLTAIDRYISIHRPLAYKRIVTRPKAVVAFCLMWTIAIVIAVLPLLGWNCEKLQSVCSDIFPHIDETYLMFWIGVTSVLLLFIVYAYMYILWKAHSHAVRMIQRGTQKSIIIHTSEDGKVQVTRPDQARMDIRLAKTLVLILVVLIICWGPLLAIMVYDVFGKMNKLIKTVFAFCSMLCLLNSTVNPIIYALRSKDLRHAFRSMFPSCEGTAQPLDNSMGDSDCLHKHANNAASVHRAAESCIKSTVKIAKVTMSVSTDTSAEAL
Chain of Cannabinoid receptor 2 (Homo sapiens) (P34972 whole entry): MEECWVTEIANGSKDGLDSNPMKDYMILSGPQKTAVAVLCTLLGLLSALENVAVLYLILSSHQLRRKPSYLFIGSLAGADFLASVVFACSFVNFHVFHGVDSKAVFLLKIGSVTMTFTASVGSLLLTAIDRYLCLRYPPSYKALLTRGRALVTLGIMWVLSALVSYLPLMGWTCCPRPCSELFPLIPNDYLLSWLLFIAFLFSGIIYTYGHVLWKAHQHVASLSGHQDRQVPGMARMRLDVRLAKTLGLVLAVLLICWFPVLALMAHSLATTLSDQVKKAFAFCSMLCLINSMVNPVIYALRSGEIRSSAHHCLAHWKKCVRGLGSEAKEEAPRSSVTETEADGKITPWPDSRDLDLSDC

SMILES	Displacement [1]	Displacement (Cannabinoid receptor 1 [2])	Ki (Cannabinoid receptor 1 [3])	Decrease (Cannabinoid receptor 1 [4])	Increase (Cannabinoid receptor 1 [5])	Ki (Cannabinoid receptor 1 [6])
O=C1N(Cc2ccccc2)C(=S)NC1(c1ccccc1)c1ccccc1	< 10%	44.7%				
CC(C)CN1C(=O)C(c2ccc(Cl)cc2)(c2ccc(Cl)cc2)NC1=S	< 20%	76.1%	2.09 µM	-74%		
CC(C)N1C(=O)C(c2ccc(Br)cc2)(c2ccc(Br)cc2)NC1=S	< 15%	91.7%	3.63 µM			
O=C1N(CCCO)C(=S)NC1(c1ccccc1)c1ccccc1	< 10%	20.8%				
CCCCN1C(=O)C(c2ccccc2)(c2ccccc2)NC1=S	< 10%	42.8%				
CCCCCCCN1C(=O)C(c2ccccc2)(c2ccccc2)NC1=S	< 10%	28.8%				
CCCCN1C(=O)C(c2ccc(Br)cc2)(c2ccc(Br)cc2)NC1=S	< 15%	73.8%	1.41 µM			
C=CCN1C(=O)C(c2ccc(Br)cc2)(c2ccc(Br)cc2)NC1=S	< 15%	87.2%	0.871 µM	-74%		
CCCCN1C(=O)NC(c2ccc(Br)cc2)(c2ccc(Br)cc2)C1=O				-74%		
CCCCCCCCN1C(=O)C(c2ccc(Br)cc2)(c2ccc(Br)cc2)NC1=S	< 10%	23.4%				
CCN1C(=O)C(c2ccc(Br)cc2)(c2ccc(Br)cc2)NC1=S	< 20%	90.9%	2.19 µM			
COCCCN1C(=O)C(c2ccccc2)(c2ccccc2)NC1=S	< 15%	29.4%				
CCCCCCN1C(=O)C(c2ccc(Br)cc2)(c2ccc(Br)cc2)NC1=S	< 10%	45.5%				
O=C1N(Cc2ccccc2)C(=S)NC1(c1ccc(Br)cc1)c1ccc(Br)cc1	< 10%	76%	0.993 µM	-74%		
O=C1N(Cc2ccco2)C(=S)NC1(c1ccccc1)c1ccccc1	< 15%	59.2%				
CCN1C(=O)C(c2ccccc2)(c2ccccc2)NC1=S	< 10%	40%				
CCCCCCCN1C(=O)C(c2ccc(Br)cc2)(c2ccc(Br)cc2)NC1=S	< 10%	34.2%				
CCCCCCCCN1C(=O)C(c2ccc(Cl)cc2)(c2ccc(Cl)cc2)NC1=S	< 10%	36.6%				

SMILES	Displacement [1]	Displacement (Cannabinoid receptor 1 [2])	Ki (Cannabinoid receptor 1 [3])	Decrease (Cannabinoid receptor 1 [4])	Increase (Cannabinoid receptor 1 [5])	Ki (Cannabinoid receptor 1 [6])
CC(C)CN1C(=O)C(c2ccc(Br)cc2)(c2ccc(Br)cc2)NC1=S	< 20%	76.3%	1.78 µM	-74%		
CCCCCCC(C)(C)c1cc(O)c2c(c1)OC(C)(C)[C@H]1CC=C(CO)C[C@H]21 [DEXANABINOL]			0.0186 µM		130%	
CCCCN1C(=O)NC(c2ccc(I)cc2)(c2ccc(I)cc2)C1=O			1.82 µM	-74%		
CC(C)N1C(=O)C(c2ccccc2)(c2ccccc2)NC1=S	< 10%	42.8%				
CC(C)CN1C(=O)C(c2ccccc2)(c2ccccc2)NC1=S	< 10%	34.6%				
C=CCN1C(=O)C(c2ccccc2)(c2ccccc2)NC1=S	< 15%	40%				
C=CCN1C(=O)C(c2ccc(I)cc2)(c2ccc(I)cc2)NC1=S	< 20%	94.2%	0.589 µM	-74%		
CCCCCCCN1C(=O)C(c2ccc(Cl)cc2)(c2ccc(Cl)cc2)NC1=S	< 10%	67.8%				
O=C1N(CCc2ccccc2)C(=S)NC1(c1ccccc1)c1ccccc1	< 10%	29.3%				
C=CCN1C(=O)NC(c2ccc(I)cc2)(c2ccc(I)cc2)C1=O				-74%		
CCCCCCCCN1C(=O)C(c2ccccc2)(c2ccccc2)NC1=S	< 20%	38.8%				
O=C1N(CCc2ccccc2)C(=S)NC1(c1ccc(Cl)cc1)c1ccc(Cl)cc1	< 15%	79.4%	3.8 µM			
O=C1N(CCc2ccccc2)C(=S)NC1(c1ccc(Br)cc1)c1ccc(Br)cc1	< 10%	54.6%				> 10 µM
O=C1N(Cc2ccccc2)C(=S)NC1(c1ccc(Cl)cc1)c1ccc(Cl)cc1	< 15%	74.2%	2.19 µM	-74%		
O=C1NC(c2ccc(Br)cc2)(c2ccc(Br)cc2)C(=O)N1Cc1ccccc1				-74%		
CCCCCCN1C(=O)C(c2ccccc2)(c2ccccc2)NC1=S	< 10%	38.5%				
CCCCN1C(=O)C(c2ccc(I)cc2)(c2ccc(I)cc2)NC1=S	< 20%	77.4%	0.724 µM	-74%		
